Assay results pooled from the literature.
Compare with care: the assays were run in different laboratories.
Target: Acetylcholinesterase (ACHE, Homo sapiens, UniProt P22303)
Action: inhibitor

Structure (SMILES)	test	IC50 [µM]
CNC(=O)c1ccc(-c2cnn3ccc(C(=O)N(C)c4ccc(Cl)c(C(=O)O)c4)cc23)cc1	cell-free assay	> 30
Cn1cc(-c2cc(C(=O)NN=Cc3ccccc3F)no2)c2ccccc21	enzyme activity	> 100
C#CCN(C)CCCCOCc1ccc(CN(C)c2c3c(nc4ccccc24)CCCC3)cc1	enzyme activity, Ellman	2.36
O=C(NCCN1CCCCC1)c1ccccc1F	enzyme activity, Ellman	0.013
COc1ccc(S(=O)(=O)Oc2ccc(C=NNC(=O)c3ccc(F)cc3)cc2)cc1	enzyme activity, Ellman	0.0121
O=C(NCCN1CCCCC1)c1cccc(Cl)c1	enzyme activity, Ellman	0.63
CNC(=O)c1ccc(-c2cnn3ccc(C(=O)N(C)c4ccc(Cl)c(C(=O)OC)c4)cc23)cc1	cell-free assay	> 30
O=[N+]([O-])c1c[nH]c(-c2n[nH]c(=S)n2/N=C/c2ccc(F)cc2O)c1	enzyme activity, Ellman	7.1
C#CCN(C)CCOc1cccc(CN(C)c2c3c(nc4ccccc24)CCCC3)c1	enzyme activity, Ellman	4.21
Cn1cc(-c2cc(C(=O)NN=Cc3ccccc3)no2)c2ccccc21	enzyme activity	> 100
C#CCN(C)CCCCCOCc1ccc(CN(C)c2c3c(nc4ccc(C)cc24)CCCC3)cc1	enzyme activity, Ellman	13.4
CN(C)c1ccc(/C=N/n2c(-c3cc([N+](=O)[O-])c[nH]3)n[nH]c2=S)c(O)c1	enzyme activity, Ellman	21.2
COc1cccc(C(=O)NCCN2CCCCC2)c1	enzyme activity, Ellman	5.2
C#CCN(C)CCCCCCOc1cccc(CN(C)c2c3c(nc4ccccc24)CCCC3)c1	enzyme activity, Ellman	1.16
O=[N+]([O-])c1c[nH]c(-c2n[nH]c(=S)n2/N=C/c2ccc(F)c([N+](=O)[O-])c2)c1	enzyme activity, Ellman	15.5
C#CCN(C)CCCCCCOCc1ccc(CN(C)c2c3c(nc4ccc(C)cc24)CCCC3)cc1	enzyme activity, Ellman	45.8

Structure (SMILES)	test	IC50 [µM]
Cn1cc(-c2cc(C(=O)NN=Cc3ccncc3)no2)c2ccccc21	enzyme activity	> 100
O=C(NCCN1CCCCC1)c1ccc(Cl)cc1	enzyme activity, Ellman	46
O=[N+]([O-])c1c[nH]c(-c2n[nH]c(=S)n2/N=C/c2ccc(Cl)c(Cl)c2)c1	enzyme activity, Ellman	14.2
O=C(NCCN1CCCCC1)c1cccc(F)c1	enzyme activity, Ellman	1.6
O=[N+]([O-])c1c[nH]c(-c2n[nH]c(=S)n2/N=C/c2cc(O)cc(F)c2)c1	enzyme activity, Ellman	8.8
COc1ccc(S(=O)(=O)Oc2cccc(C=NNC(=O)c3ccc(F)cc3)c2)cc1	enzyme activity, Ellman	0.0895
O=[N+]([O-])c1c[nH]c(-c2n[nH]c(=S)n2/N=C/c2ccc(Br)c(Br)c2)c1	enzyme activity, Ellman	27.1
COc1ccc(C(=O)NCCN2CCCCC2)cc1	enzyme activity, Ellman	5.6
O=[N+]([O-])c1c[nH]c(-c2n[nH]c(=S)n2/N=C/c2ccc(Cl)cc2[N+](=O)[O-])c1	enzyme activity, Ellman	15.1
C#CCN(C)CCCCCCCOc1cccc(CN(C)c2c3c(nc4ccccc24)CCCC3)c1	enzyme activity, Ellman	1.14
CCN(CC)c1ccc(C=NNC(=O)c2ccc(F)cc2)c(OS(=O)(=O)c2ccc(OC)cc2)c1	enzyme activity, Ellman	0.0837
Cn1cc(-c2cc(C(=O)NN=Cc3ccccc3Cl)no2)c2ccccc21	enzyme activity	> 100
O=[N+]([O-])c1c[nH]c(-c2n[nH]c(=S)n2/N=C/c2ccc(C(F)(F)F)cc2)c1	enzyme activity, Ellman	5.1
COc1ccc(S(=O)(=O)Oc2ccccc2C=NNC(=O)c2ccc(F)cc2)cc1	enzyme activity, Ellman	0.107
COc1ccccc1C=NNC(=O)c1cc(-c2cn(C)c3ccccc23)on1	enzyme activity	34.2
